Assay [1] relates to Human immunodeficiency virus 1. Nature of the assay: Inhibitory effects on HIV-1 induced syncytium formation in C8166 cells. The class given is functional, organism-based. The note with it: Human immunodeficiency virus 1, C8166. In short, it runs like this:
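C8166 cells were infected with HIV-1 RF at moi 1×10^-3 and plated at 10^5 cells/well. Compound in Me2SO was serially diluted in RPMI 1640 from 50 to 0.05 μg/mL. Cells were kept 3–4 days at 37 °C, 5% CO2, and checked daily for syncytia. Syncytia were scored against untreated infected controls, and EC50 was calculated as 50% reduction of cytopathic effect.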

The test system of a further assay is MT4. In words: Inhibition of cytopathic effect of HIV-1 strain RF in MT-4 cell culture. Conditions: Homo sapiens. The class given is functional, cell-based. The essentials: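 MT-4 cells at 10^6 cells/mL in RPMI 1640 were infected with HIV-1 RF at moi 2×10^-3 (5×10^4 cells/well). Compound in Me2SO was diluted in 10-fold steps from 100 to 0.01 μg/mL. Cells were kept 7 days at 37 °C, 5% CO2, then given MTT for 60 min. Acidified 2-propanol was added and A540 read. EC50 for 50% inhibition of formazan conversion is the mean of duplicates; toxicity was assayed at the same concentrations.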
A general note: Damage to the host cells serves as the signal in cytopathic effect assays.

Assay [2] deals with Human immunodeficiency virus type 1 protease (Human immunodeficiency virus 1, UniProt Q72874). Nature of the assay: Inhibitory activity against HIV-1 Protease. The essentials:
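Buffer: 20 mM MES pH 6.0, 2 M NaCl, 5 mM DTT, 2 mM EDTA. Compounds in 25% Me2SO over a concentration range. Incubated 60 min at 37 °C with shaking, then filtered; released radioactivity counted by scintillation. IC50 from duplicate means, standardized to a reference-compound control.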

The EC50 is the concentration needed to bring the measured effect to its halfway point. Higher therefore signals lower potency in that assay. Broadly, the IC50 is the point on the concentration scale where inhibition reaches its midpoint. Read a low IC50 as inhibition by little substance.

Take `CCNC(=O)[C@@H](NC(=O)Cc1cccs1)[C@@H]1N[C@@H](C(=O)NCCNC(=O)[C@@H]2N[C@@H]([C@H](NC(=O)Cc3cccs3)C(=O)NCC)SC2(C)C)C(C)(C)S1`: the results for the EC50 (in assay [1]; with MT4) were 5200 nM and 27000 nM, respectively. Further, half-maximal inhibition in assay [2] (IC50) required 15 nM.
Taken in the same sequence, the figures for `CN(C)C(=O)[C@@H](NC(=O)Cc1ccccc1)[C@@H]1N[C@@H](C(=O)NCCNC(=O)[C@@H]2N[C@@H]([C@H](NC(=O)Cc3ccccc3)C(=O)N(C)C)SC2(C)C)C(C)(C)S1` were 1700 nM, 4400 nM and 5.2 nM.
In the case of `CC1(C)S[C@H]([C@H](NC(=O)Cc2ccccc2)C(=O)NCc2ccccc2)N[C@H]1C(=O)NCCNC(=O)[C@@H]1N[C@@H]([C@H](NC(=O)Cc2ccccc2)C(=O)NCc2ccccc2)SC1(C)C`, the figures for the EC50 (in assay [1]; with MT4) were 60 nM and 290 nM, respectively.
As for `CC1(C)S[C@H]([C@H](NC(=O)Cc2ccccc2)C(=O)NCC(F)(F)F)N[C@H]1C(=O)NCCNC(=O)[C@@H]1N[C@@H]([C@H](NC(=O)Cc2ccccc2)C(=O)NCC(F)(F)F)SC1(C)C`, the EC50 in assay [1] was 220 nM; in the assay on MT4, 280 nM. In assay [2], this compound had an IC50 of 4.4 nM.
For `CCNC(=O)[C@@H](NC(=O)CCc1ccccc1)[C@@H]1N[C@@H](C(=O)NCCNC(=O)[C@@H]2N[C@@H]([C@H](NC(=O)CCc3ccccc3)C(=O)NCC)SC2(C)C)C(C)(C)S1`, the EC50 in assay [1] came out at 60 nM; in the assay with MT4, 3900 nM. Also, the concentration for half-maximal inhibition (IC50) in assay [2] turned out to be 2.4 nM.
`CC1(C)S[C@H]([C@H](NC(=O)c2ccccc2-c2ccccc2)C(=O)NCC(=O)O)N[C@H]1C(=O)NCCNC(=O)[C@@H]1N[C@@H]([C@H](NC(=O)c2ccccc2-c2ccccc2)C(=O)NCC(=O)O)SC1(C)C`: in the assay on MT4, the EC50 was greater than 100000 nM. In assay [2], this compound gave an IC50 of 39 nM.
On to `CC1(C)S[C@H]([C@H](NC(=O)c2ccccc2-c2ccccc2)C(=O)NCc2ccccc2)N[C@H]1C(=O)NCCNC(=O)[C@@H]1N[C@@H]([C@H](NC(=O)c2ccccc2-c2ccccc2)C(=O)NCc2ccccc2)SC1(C)C`, for which the EC50 in assay [1] is 130 nM; in the assay on MT4, 110 nM. Further, half-maximal inhibition in assay [2] (IC50) was put at 7.5 nM.
For `Cc1cn([C@H]2C[C@H](N=[N+]=[N-])[C@@H](CO)O2)c(=O)[nH]c1=O` [ZIDOVUDINE], the EC50 came out at 30 nM in assay [1] and 20 nM in the assay on MT4.
Turning to `CCNC(=O)[C@@H](NS(=O)(=O)Cc1ccccc1)[C@@H]1N[C@@H](C(=O)NCCNC(=O)[C@@H]2N[C@@H]([C@H](NS(=O)(=O)Cc3ccccc3)C(=O)NCC)SC2(C)C)C(C)(C)S1`, the EC50 in assay [1] is 13000 nM; in the assay with MT4, 32000 nM. Half-maximal inhibition in assay [2] (IC50) was put at 58 nM.
In the case of `CC1(C)S[C@H]([C@H](NC(=O)Cc2ccccn2)C(=O)NCc2ccccc2)N[C@H]1C(=O)NCCNC(=O)[C@@H]1N[C@@H]([C@H](NC(=O)Cc2ccccn2)C(=O)NCc2ccccc2)SC1(C)C`, the EC50 in the assay with MT4 was greater than 10000 nM. In assay [2], this compound had an IC50 of 0.55 nM.
The compound `CC1(C)S[C@H]([C@H](NC(=O)Cc2ccccn2)C(=O)NCc2ccc(Cl)cc2)N[C@H]1C(=O)NCCNC(=O)[C@@H]1N[C@@H]([C@H](NC(=O)Cc2ccccn2)C(=O)NCc2ccc(Cl)cc2)SC1(C)C` displayed a concentration giving a half-maximal response (EC50) in the assay on MT4 of 1900 nM. For the same compound, in assay [2], the IC50 worked out at 7.5 nM.
Compound `CCNC(=O)[C@@H](NC(=O)/C=C\c1ccccc1)[C@@H]1N[C@@H](C(=O)NCCNC(=O)[C@@H]2N[C@@H]([C@H](NC(=O)/C=C\c3ccccc3)C(=O)NCC)SC2(C)C)C(C)(C)S1` showed an EC50 in the assay with MT4 of 3200 nM. The same compound came in with an IC50 in assay [2] of 2.9 nM.
Taken in the same sequence, the figures for `CCNC(=O)[C@@H](NC(=O)Cc1ccccc1)[C@@H]1N[C@@H](C(=O)NCCNC(=O)[C@@H]2N[C@@H](CNC(=O)Cc3ccccc3)SC2(C)C)C(C)(C)S1` were greater than 100000 nM and 35 nM.
With `CC1(C)S[C@H]([C@H](NC(=O)Cc2ccccc2)C(=O)N2CCCCC2)N[C@H]1C(=O)NCCNC(=O)[C@@H]1N[C@@H]([C@H](NC(=O)Cc2ccccc2)C(=O)N2CCCCC2)SC1(C)C`, the results for the EC50 (in assay [1]; in the assay with MT4) were 230 nM and 1800 nM, respectively. In addition, in assay [2], it took 6.9 nM to reach half-maximal inhibition (IC50).
`CCNC(=O)[C@@H](NC(=O)c1ccccc1Cc1ccccc1)[C@@H]1N[C@@H](C(=O)NCCNC(=O)[C@@H]2N[C@@H]([C@H](NC(=O)c3ccccc3Cc3ccccc3)C(=O)NCC)SC2(C)C)C(C)(C)S1` registered an EC50 in the assay with MT4 greater than 100000 nM. Further, the IC50 in assay [2] stood at 72 nM.
Turning to `CN(C)c1ccc(CNC(=O)[C@@H](NC(=O)Cc2ccccc2)[C@@H]2N[C@@H](C(=O)NCCNC(=O)[C@@H]3N[C@@H]([C@H](NC(=O)Cc4ccccc4)C(=O)NCc4ccc(N(C)C)cc4)SC3(C)C)C(C)(C)S2)cc1`, the EC50 is 20 nM in assay [1] and less than 10 nM with MT4. The midpoint of inhibition in assay [2], the IC50, lay at 47 nM.
In the same order, the values of `CC1(C)S[C@H]([C@H](NC(=O)Cc2ccccn2)C(=O)NCc2ccc(Cl)cc2Cl)N[C@H]1C(=O)NCCNC(=O)[C@@H]1N[C@@H]([C@H](NC(=O)Cc2ccccn2)C(=O)NCc2ccc(Cl)cc2Cl)SC1(C)C` are 240 nM, 530 nM and 14 nM.
As for `CC1(C)S[C@H]([C@H](NC(=O)Cc2ccccc2)C(=O)NCC(=O)O)N[C@H]1C(=O)NCCNC(=O)[C@@H]1N[C@@H]([C@H](NC(=O)Cc2ccccc2)C(=O)NCC(=O)O)SC1(C)C`, in the assay with MT4, the EC50 was greater than 100000 nM. Moreover, in assay [2], the midpoint of inhibition, the IC50, lay at 39 nM.
In the assay with MT4, `CC1(C)S[C@H]([C@@H](CO)NC(=O)Cc2ccccc2)N[C@H]1C(=O)NCCNC(=O)[C@@H]1N[C@@H]([C@@H](CO)NC(=O)Cc2ccccc2)SC1(C)C` displayed an EC50 greater than 100000 nM. The half-inhibitory concentration (IC50) in assay [2] amounted to 140 nM.
Turning to `CC(C)(C)OC(=O)CNC(=O)[C@@H](NC(=O)Cc1ccccc1)[C@@H]1N[C@@H](C(=O)NCCNC(=O)[C@@H]2N[C@@H]([C@H](NC(=O)Cc3ccccc3)C(=O)NCC(=O)OC(C)(C)C)SC2(C)C)C(C)(C)S1`, a half-maximal effect in the assay with MT4 (EC50) was put at 2700 nM. The same compound returned an IC50 in assay [2] of 21 nM.
`CC(C)(C)NC(=O)[C@@H]1C[C@@H]2CCCC[C@@H]2CN1C[C@@H](O)[C@H](Cc1ccccc1)NC(=O)[C@H](CC(N)=O)NC(=O)c1ccc2ccccc2n1`: the EC50 was 0.6 nM in assay [1] and 4 nM with MT4.
As for `CCNC(=O)[C@@H](NC(=O)c1ccccc1-c1ccccc1)[C@@H]1N[C@@H](C(=O)NCCNC(=O)[C@@H]2N[C@@H]([C@H](NC(=O)c3ccccc3-c3ccccc3)C(=O)NCC)SC2(C)C)C(C)(C)S1`, the values for the EC50 (in assay [1]; with MT4) were 170 nM and 30 nM, respectively. The compound also returned an IC50 in assay [2] of 9.9 nM.
Regarding `CC(C)(C)OC(=O)CNC(=O)[C@@H](NC(=O)c1ccccc1-c1ccccc1)[C@@H]1N[C@@H](C(=O)NCCNC(=O)[C@@H]2N[C@@H]([C@H](NC(=O)c3ccccc3-c3ccccc3)C(=O)NCC(=O)OC(C)(C)C)SC2(C)C)C(C)(C)S1`, in the assay on MT4, the concentration for a half-maximal effect (EC50) was found to be 1600 nM. The IC50 in assay [2] turned out to be 4.1 nM.
On to `CN(C)c1ccc(CNC(=O)[C@@H](NC(=O)c2ccccc2-c2ccccc2)[C@@H]2N[C@@H](C(=O)NCCNC(=O)[C@@H]3N[C@@H]([C@H](NC(=O)c4ccccc4-c4ccccc4)C(=O)NCc4ccc(N(C)C)cc4)SC3(C)C)C(C)(C)S2)cc1`, for which the figures for the concentration giving a half-maximal response (EC50) (in assay [1]; in the assay with MT4) were 30 nM and less than 10 nM, respectively. In assay [2], this compound came in with an IC50 of 0.23 nM.
In the assay on MT4, `CCNC(=O)[C@@H](NC(=O)CC(C)C)[C@@H]1N[C@@H](C(=O)NCCNC(=O)[C@@H]2N[C@@H]([C@H](NC(=O)CC(C)C)C(=O)NCC)SC2(C)C)C(C)(C)S1` gave an EC50 greater than 100000 nM. Moreover, in assay [2], half-maximal inhibition (IC50) required 8.7 nM.
Taken in the same sequence, the figures for `CCNC(=O)[C@@H](NC(=O)c1c(-c2ccccc2)noc1C)[C@@H]1N[C@@H](C(=O)NCCNC(=O)[C@@H]2N[C@@H]([C@H](NC(=O)c3c(-c4ccccc4)noc3C)C(=O)NCC)SC2(C)C)C(C)(C)S1` were 2500 nM and 5.4 nM.
Regarding `CC1(C)S[C@H]([C@H](NC(=O)Cc2ccccc2)C(=O)NCC2CCCCC2)N[C@H]1C(=O)NCCNC(=O)[C@@H]1N[C@@H]([C@H](NC(=O)Cc2ccccc2)C(=O)NCC2CCCCC2)SC1(C)C`, the EC50 was 60 nM in assay [1] and 8200 nM in the assay on MT4. In assay [2], this compound had an IC50 of 40 nM.
With `CCNC(=O)[C@@H](NC(=O)Cc1ccccn1)[C@@H]1N[C@@H](C(=O)NCCNC(=O)[C@@H]2N[C@@H]([C@H](NC(=O)Cc3ccccn3)C(=O)NCC)SC2(C)C)C(C)(C)S1`, the EC50 with MT4 is greater than 100000 nM. Also, 19 nM corresponded to half-maximal inhibition in assay [2] (IC50).
In the same order, the values of `CC1(C)S[C@H]([C@H](NC(=O)Cc2ccccc2)C(=O)NCc2ccccn2)N[C@H]1C(=O)NCCNC(=O)[C@@H]1N[C@@H]([C@H](NC(=O)Cc2ccccc2)C(=O)NCc2ccccn2)SC1(C)C` are 80000 nM and 11 nM.

For the origin of these results see ChEMBL document CHEMBL1126854, “A series of penicillin derived C2-symmetric inhibitors of HIV-1 proteinase: synthesis, mode of interaction, and structure-activity relationships” (J Med Chem, 1993).
